Here are results for two compounds from ChEMBL document CHEMBL3352316, “Optimization of physicochemical properties and safety profile of novel bacterial topoisomerase type II inhibitors (NBTIs) with activity against Pseudomonas aeruginosa” (Bioorg Med Chem, 2014).

Usually MIC90 stands for the lowest concentration that inhibits either 90% of growth or 90% of the strains tested, depending on the study. A higher MIC90 goes with lower susceptibility. As usually defined, the IC50 is the point on the concentration scale where inhibition reaches its midpoint. Low values mean greater potency in that assay, high ones weaker potency in that assay. One may read the Vd as a proportionality between amount in the body and measured concentration, not a real space. The term inhibition denotes the drop in the measured response relative to a control, in per cent. A lower inhibition goes with a weak effect. As usually defined, the fraction unbound is free concentration divided by total concentration. A higher fraction unbound goes with weak binding. A word on the logD: it is lipophilicity at a set pH, counting ionised and neutral species. Read a high logD as a more lipophilic compound. Usually AUC(0-inf) stands for total exposure, with the tail of the curve extrapolated. Read a low AUC(0-inf) as less exposure.

Structures are written as SMILES. In brackets after ≈: the same amount, converted by molar mass.

One series relates to Staphylococcus aureus. Kind of series: Antimicrobial activity against methicillin-susceptible Staphylococcus aureus after 18 to 20 hrs by broth microdilution. It is filed as functional. Summed up: (§1)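 Broth microdilution followed CLSI guidelines in Mueller Hinton broth. Inocula were grown 18–20 h at 35 °C on blood agar. Compound in DMSO was tested in doubling dilutions from 64 to 0.06 µg/mL, at 2% DMSO final. Plates were incubated 18–20 h and read at OD 620 nm. MIC was taken as the concentration giving >90% growth inhibition.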
A general note: In broth dilution the organism is exposed to a series of concentrations in liquid medium.

Series [1] in a line: Inhibition of Escherichia coli topoisomerase IV ATPase activity.
In series [2] the test system is Pseudomonas aeruginosa. As to the kind of experiment: Antimicrobial activity against Pseudomonas aeruginosa clinical isolate after 18 to 20 hrs by broth microdilution. The class given is functional. In short, it runs like this: as §1
The next series deals with Escherichia coli. Kind of series: Antimicrobial activity against Escherichia coli after 18 to 20 hrs by broth microdilution. The class given is functional. Summed up:
as §1

The nature of series [3]: Volume of distribution in rat at 10 mg/kg, iv. The class given is ADME, organism-based. Also noted: dose 10 mg/kg, route intravenous. Particulars: in vivo. Summed up:
(§2)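 Male rats (Wistar Han) and Beagle dogs received 10 mg/kg as a 15 min iv infusion. Serial 200 µL whole-blood samples were taken from 0 to 24 h. Plasma levels were measured by LC–MS/MS against a standard curve after methanol protein precipitation. Parameters were estimated non-compartmentally.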

Series [4] can be described thus: Volume of distribution in beagle dog at 10 mg/kg, iv. Particulars: in vivo. The class given is ADME, organism-based, Canis lupus familiaris. The arrangement: dose 10 mg/kg, route intravenous. Summed up:
as §2

Series [5] has as its target 5-hydroxytryptamine receptor 4 (Homo sapiens) (UniProt Q13639). Kind of series: Inhibition of 5-HT4 receptor (unknown origin) at 30 uM.
Series [6] has as its target T1, Potassium voltage-gated channel subfamily KQT member 1 (Homo sapiens, UniProt P51787).
T1 sequence (P51787 whole entry): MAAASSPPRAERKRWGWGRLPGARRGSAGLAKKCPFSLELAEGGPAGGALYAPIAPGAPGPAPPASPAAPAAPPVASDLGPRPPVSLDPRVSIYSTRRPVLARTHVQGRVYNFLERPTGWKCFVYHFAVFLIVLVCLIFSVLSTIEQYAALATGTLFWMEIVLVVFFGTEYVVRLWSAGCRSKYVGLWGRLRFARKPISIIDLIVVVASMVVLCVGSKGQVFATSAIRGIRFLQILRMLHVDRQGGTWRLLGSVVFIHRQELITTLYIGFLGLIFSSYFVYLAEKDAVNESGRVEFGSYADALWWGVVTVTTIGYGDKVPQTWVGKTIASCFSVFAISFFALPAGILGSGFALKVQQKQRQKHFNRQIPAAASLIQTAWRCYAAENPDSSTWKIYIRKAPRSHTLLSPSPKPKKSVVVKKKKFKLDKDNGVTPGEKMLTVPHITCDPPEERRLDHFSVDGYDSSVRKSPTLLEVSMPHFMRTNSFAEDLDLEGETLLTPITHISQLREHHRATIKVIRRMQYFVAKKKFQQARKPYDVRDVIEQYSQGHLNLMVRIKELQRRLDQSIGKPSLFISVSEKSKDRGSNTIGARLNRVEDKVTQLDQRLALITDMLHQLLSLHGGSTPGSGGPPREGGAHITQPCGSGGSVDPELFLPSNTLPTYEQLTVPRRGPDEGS
As to the kind of experiment: Inhibition of potassium channel IKs (unknown origin). Summed up:
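Automated IonWorks patch clamp was run on CHO or HEK cells expressing each channel. A channel-specific voltage pulse was applied before compound and again about 3 min after addition.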

Series [7] in a line: Fraction unbound in human plasma by LC/MS-MS analysis. The class given is ADME, cell-free. In short, it runs like this:
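Equilibrium dialysis: 10 µM compound was spiked into human plasma against phosphate buffer and rotated at 37 °C for 16 h. Plasma and buffer concentrations were quantified by LC/MS–MS with a C18 column and ESI MRM detection.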

A short description of series [8]: Partition co-efficient, log D of the compound at pH 7.4 by shake flask method. The class given is physicochemical. The note with it: buffer. In short, it runs like this:
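Shake-flask method with 10 mM phosphate buffer pH 7.4 against n-octanol, shaken 1 h at 1200 rpm to equilibrium. Analysis was by LC/UV with MS confirmation.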

For series [9], the target named is Voltage-gated inwardly rectifying potassium channel KCNH2 (Homo sapiens, UniProt Q12809). Kind of series: Inhibition of human ERG by cell-based patch clamp method. A general note: In patch-clamp work, channel activity is measured electrically.
In series [10] the test system is Pseudomonas aeruginosa. Kind of series: Antimicrobial activity against Pseudomonas aeruginosa PAO1 in neutropenic mouse thigh infection model assessed as log reduction in CFU at 100 mg/kg/day, ip bid q12 regime starting 2 hrs after infection measured 24 hrs post start of treatment relative to control. It is filed as functional. Particulars: route intraperitoneal. In short, it runs like this:
(§3)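 CD-1 mice made neutropenic with intraperitoneal cyclophosphamide 4 days (150 mg/kg) and 1 day (100 mg/kg) before thigh infection with P. aeruginosa PAO1, target inoculum 5 × 10⁵ CFU. Groups of five dosed ip in 5% dextrose with lactic acid pH 5.0. Vehicle-only group included. Thighs removed 24 h after treatment start, weighed, homogenized and plated on tryptic soy agar, 37 °C overnight. Log CFU/g reduction is relative to starting inoculum.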

Series [11] concerns Pseudomonas aeruginosa. As to the kind of experiment: Antimicrobial activity against Pseudomonas aeruginosa PAO1 in neutropenic mouse thigh infection model assessed as log reduction in CFU at 150 mg/kg/day, ip bid q12 regime starting 2 hrs after infection measured 24 hrs post start of treatment relative to control. It is filed as functional. The note with it: route intraperitoneal. In short, it runs like this: as §3

In series [12] the test system is Pseudomonas aeruginosa. Kind of series: Antimicrobial activity against Pseudomonas aeruginosa PAO1 in neutropenic mouse thigh infection model assessed as log reduction in CFU at 200 mg/kg/day, ip bid q12 regime starting 2 hrs after infection measured 24 hrs post start of treatment relative to control. The class given is functional. Particulars: route intraperitoneal. Summed up: as §3

Series [13] in a line: AUC(infinity) in neutropenic mouse at 100 mg/kg/day, ip bid of total 12 doses. The arrangement: dose 100 mg/kg/day, time infinity, route intraperitoneal. It is filed as ADME, organism-based. Particulars: plasma. Summed up:
(§4)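 CD-1 mice were made neutropenic with ip cyclophosphamide, 150 mg/kg at day −4 and 100 mg/kg at day −1, then infected in the thigh with P. aeruginosa PAO1. Dosing was ip, bid q12 from 2 h post-infection, in 5% dextrose with lactic acid pH 5.0. Groups of three mice were killed at timed intervals and cardiac-puncture plasma was analysed by LC–MS/MS.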

Series [14] is described as follows: AUC(infinity) in neutropenic mouse at 200 mg/kg/day, ip bid of total 12 doses. The class given is ADME, organism-based. Particulars: plasma. The arrangement: dose 200 mg/kg/day, time infinity, route intraperitoneal. In short, it runs like this:
as §4

Another series deals with Cavia porcellus. As to the kind of experiment: Cardiotoxicity in anesthetized guinea pig assessed as change in monophasic action potential duration at 90% repolarization at free drug 86 uM, iv as 17-min infusion. Particulars: in vivo. The class given is toxicity, organism-based. In short, it runs like this: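 Male guinea pigs were anaesthetized with Nembutal, ventilated, vagotomized and given propranolol 0.5 mg/kg iv. MAPD90 was recorded during pacing. Compound in 5% dextrose was infused iv over two 17-min periods: 17 mg/kg at 0.1 mL/kg min, then 51 mg/kg at 0.2 mL/kg min. Blood was sampled at each level, and % change was taken from each animal's time-zero baseline.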

Another series has as its system Canis familiaris. Kind of series: Cardiotoxicity in telemetered dog assessed as prolongation of QTc interval at 56 uM, iv as 1 hr infusion. It is filed as toxicity, organism-based, Canis lupus familiaris. Particulars: in vivo, 4 h, in the assay text read “4 hr infusion” for “1 hr infusion”. In short, it runs like this: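 Dogs were dosed by iv infusion in vehicle adjusted to pH 4. ECG intervals were measured and QTcR was corrected for heart rate by individual-animal correction. % change in QTcR was taken against the matched time point of the same animal on vehicle. Infusion was 1 h at 5 mL/kg/h (5% dextrose) or 4 h at 2 mL/kg/h (5% mannitol/0.1 M tartaric acid), with readings at infusion end.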

Series [15] is described as follows: Ratio of fAUC to MIC in Pseudomonas aeruginosa PAO1 in neutropenic mouse thigh infection model at 150 mg/kg/day, ip bid q12h starting 2 h post infection. The note with it: route intraperitoneal.

5-hydroxytryptamine receptor 4 (Homo sapiens), sequence (Q13639 whole entry): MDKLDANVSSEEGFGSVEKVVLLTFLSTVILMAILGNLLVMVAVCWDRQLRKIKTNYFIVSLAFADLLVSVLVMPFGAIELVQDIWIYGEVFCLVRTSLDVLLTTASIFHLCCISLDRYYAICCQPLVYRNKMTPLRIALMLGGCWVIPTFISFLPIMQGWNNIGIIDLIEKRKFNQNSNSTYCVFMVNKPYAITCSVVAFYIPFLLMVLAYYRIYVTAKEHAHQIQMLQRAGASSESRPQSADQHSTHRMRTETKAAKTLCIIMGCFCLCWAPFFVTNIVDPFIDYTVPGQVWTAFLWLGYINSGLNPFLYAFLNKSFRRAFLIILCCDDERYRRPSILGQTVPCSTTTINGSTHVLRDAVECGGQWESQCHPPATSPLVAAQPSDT
Voltage-gated inwardly rectifying potassium channel KCNH2, sequence (Q12809 whole entry): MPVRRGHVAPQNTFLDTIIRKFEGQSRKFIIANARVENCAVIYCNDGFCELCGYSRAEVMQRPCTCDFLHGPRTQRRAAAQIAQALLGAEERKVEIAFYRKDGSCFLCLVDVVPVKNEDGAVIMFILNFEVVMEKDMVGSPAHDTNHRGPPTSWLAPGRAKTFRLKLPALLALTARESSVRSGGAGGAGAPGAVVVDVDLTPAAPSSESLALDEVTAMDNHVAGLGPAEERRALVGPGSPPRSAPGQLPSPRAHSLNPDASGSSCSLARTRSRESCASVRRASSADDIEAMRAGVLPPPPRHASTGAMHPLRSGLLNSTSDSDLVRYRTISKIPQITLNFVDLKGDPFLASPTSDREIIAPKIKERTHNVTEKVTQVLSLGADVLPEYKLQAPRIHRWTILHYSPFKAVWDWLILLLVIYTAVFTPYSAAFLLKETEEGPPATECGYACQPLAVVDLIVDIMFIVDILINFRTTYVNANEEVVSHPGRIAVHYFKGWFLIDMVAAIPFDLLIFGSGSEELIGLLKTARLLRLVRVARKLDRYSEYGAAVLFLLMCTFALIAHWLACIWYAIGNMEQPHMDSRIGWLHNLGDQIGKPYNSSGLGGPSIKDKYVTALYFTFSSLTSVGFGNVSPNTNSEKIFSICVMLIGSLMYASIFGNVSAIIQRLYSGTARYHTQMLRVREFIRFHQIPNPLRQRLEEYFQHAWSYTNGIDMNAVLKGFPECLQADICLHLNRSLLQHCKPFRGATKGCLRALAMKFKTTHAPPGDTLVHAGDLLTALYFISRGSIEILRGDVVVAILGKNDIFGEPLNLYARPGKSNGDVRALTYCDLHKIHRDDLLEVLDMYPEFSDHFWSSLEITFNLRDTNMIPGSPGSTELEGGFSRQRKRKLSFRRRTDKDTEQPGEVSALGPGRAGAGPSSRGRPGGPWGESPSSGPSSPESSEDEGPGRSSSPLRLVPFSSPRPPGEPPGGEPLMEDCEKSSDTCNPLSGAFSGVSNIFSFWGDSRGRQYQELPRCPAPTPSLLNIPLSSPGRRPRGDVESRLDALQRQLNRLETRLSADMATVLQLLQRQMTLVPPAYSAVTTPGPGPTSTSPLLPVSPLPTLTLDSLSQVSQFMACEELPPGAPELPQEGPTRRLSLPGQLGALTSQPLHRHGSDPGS

Take `COc1ccc2ncc(=O)n(CCN3CCC(NCc4ccc5c(n4)NC(=O)CO5)CC3)c2c1`: the values for the MIC90 with Staphylococcus aureus, in the series with Pseudomonas aeruginosa [2] and in the series on Escherichia coli were 0.03 µg/mL (≈ 0.0646 µM), 4 µg/mL (≈ 8.61 µM) and 0.25 µg/mL (≈ 0.538 µM), respectively. Besides, the values for the IC50 in series [1] and in series [6] were 2.2 nM and over 100000 nM, respectively. Also, the volume of distribution (Vd) in series [3] was determined as 23 L/kg; in series [4] it was 2 L/kg. The same compound displayed an inhibition in series [5] of 99%.
In the case of `N[C@@H](Cn1c(=O)cnc2ccc(F)cc21)[C@H]1CC[C@H](NCc2ncc3c(n2)NC(=O)CO3)CC1`, the values for the MIC90 in the series on Staphylococcus aureus, against Pseudomonas aeruginosa [2] and in the series with Escherichia coli were 1 µg/mL (≈ 2.14 µM), 4 µg/mL (≈ 8.56 µM) and 1 µg/mL (≈ 2.14 µM), respectively. The fraction unbound in [7] stood at 0.73. Also, the results for the IC50 in series [1], in series [9] and in series [6] were 3 nM, over 333000 nM and over 333000 nM, respectively. In series [8], this compound registered a logD of -0.32. In addition, the Vd turned out to be 9 L/kg in series [3] and 4 L/kg in series [4]. Also, the figures for the FC in the series on Pseudomonas aeruginosa [10], in the series on Pseudomonas aeruginosa [11] and with Pseudomonas aeruginosa [12] were 0.2, 1.3 and 2.5, respectively. In addition, the AUC(0-inf) was determined as 14800 ng·h/mL in series [13] and 29900 ng·h/mL in series [14]. For the same compound, the inhibition in series [5] worked out at 7%. For the same compound, the results for the Activity entry with Cavia porcellus and in the series on Canis familiaris were “Toxic” and 9%, respectively. Besides, the fAUC/MIC in series [15] is listed as 16.
